# Assay outcomes deposited in PubChem by several laboratories.
# An excerpt weighted towards active compounds, which were near 2% of everything screened.
# FXN GAA850 act = frataxin GAA850 promoter activation; HEK293 lucGAA850 FXN promoter luciferase reporter, 24 h; percent of 10 µM SAHA response; activation, % at 6 µM; 0.56% of 360,000 active;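 active means activation above the average of all compounds screened plus 3 SD, cutoff fixed separately per campaign, cut at about 7.5% in these data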;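 further: 0% = DMSO wells and 100% = 10 µM SAHA wells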
# CXCR6 block = CXCR6 (human) receptor inhibition; AID 602244; inhibition, % at 20 µM; 0.36% of 360,000 active; CHO-K1 PathHunter CXCR6 beta-arrestin, luminescence; in the data active means inhibition above about 34%, passing the limit was not always enough;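 further: antagonist mode with CXCL16 agonist at 10 nM final; 0% = 10 nM CXCL16 with DMSO and 100% = unstimulated wells without agonist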
# CCR6 antag = blocks CCL20-driven beta-arrestin recruitment at human CCR6 | P51684 | CHO-K1 CCR6 PathHunter beta-arrestin, luminescence, CCL20-stimulated | inhibition, % at 20 µM | 0.49% of 340,000 active;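 active means compounds whose inhibition of the agonist-driven luminescence signal at 20 µM reaches about 50%, limit read from the data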;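 further: cells stimulated with CCL20 at 14 nM final; plate controls were DMSO with CCL20 for no effect and DMSO without agonist for full effect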
# EBI2 block = antagonists of human EBI2 receptor. P32249. 0.81% of 360,000 active. AID 651636. inhibition, % at 5 µM. EBI2 beta-arrestin recruitment, luminescence, 7a,25-OHC stimulated; in the data active means inhibition above about 38%;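 further: enzyme fragment complementation signal reports receptor beta-arrestin coupling in cells; 0% = agonist plus DMSO wells and 100% = wells without agonist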
# Target sequence (P32249 whole entry, looked up, the tested form may be a part): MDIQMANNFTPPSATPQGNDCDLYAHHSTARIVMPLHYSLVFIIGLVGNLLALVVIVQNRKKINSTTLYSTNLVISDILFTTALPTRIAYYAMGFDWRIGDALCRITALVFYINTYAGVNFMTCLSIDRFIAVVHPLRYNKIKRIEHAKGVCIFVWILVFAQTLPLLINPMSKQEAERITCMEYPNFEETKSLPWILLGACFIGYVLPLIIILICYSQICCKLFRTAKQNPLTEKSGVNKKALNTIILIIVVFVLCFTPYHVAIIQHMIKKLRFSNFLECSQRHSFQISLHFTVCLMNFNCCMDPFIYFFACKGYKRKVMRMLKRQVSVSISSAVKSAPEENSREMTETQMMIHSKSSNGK
# APJ antagonist = antagonists of human APJ apelin receptor; CHO-K1 APJ beta-arrestin complementation, luminescence; inhibition, % at 20 µM; 0.32% of 330,000 active;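 active means inhibition above about 40% at 20 µM, limit read from the data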;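 further: cells challenged with 10 nM apelin-13 agonist together with compound; plate controls were apelin-13 plus DMSO wells for no effect and DMSO wells lacking apelin-13 for full effect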
# APJ agonist = agonists of human APJ apelin receptor; P35414; CHO-K1 APJ PathHunter beta-arrestin, luminescence; 0% DMSO wells, 100% apelin; activation, % at 20 µM; 0.11% of 330,000 active;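 active means activation more than six SD over the plate average, tested at 20 µM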;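 further: 0% = DMSO alone and 100% = apelin-13 at 10 nM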
#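 Assay system: engineered CHO-K1 APJ arrestin reporter cells; Amount: 1000 CHO-K1 reporter cells seeded per well; Dosing: one dose, 20 µM compound, 1% DMSO; Times: compound stimulation 90 min at 25 °C, detection 60 min; Measured by: luminescent beta-gal fragment complementation, chemiluminescent substrate; Read-out: APJ–arrestin association signal; Controls: DMSO vs Apelin-13 10 nM.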
# CXCR6 antag conf = CXCR6 antagonism confirmation, single concentration; 65% of 700 active; inhibition, % at 20 µM; AID 602409; shares compounds with CXCR6 block; CHO-K1 CXCR6 PathHunter beta-arrestin, luminescence;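 active means mean inhibition over four retests above 40%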;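 further: receptor stimulated with 10 nM CXCL16 agonist; beta-galactosidase fragment complementation upon beta-arrestin recruitment to receptor; plate controls were CXCL16 plus DMSO for no effect and DMSO without CXCL16 for full effect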
# Numbers without * were called inactive; x = no result given.
SMILES,FXN GAA850 act,CXCR6 block,CCR6 antag,EBI2 block,APJ antagonist,APJ agonist,CXCR6 antag conf
Cc1cc(C)cc(N2C(=O)CC(Sc3nnnn3-c3ccccc3)C2=O)c1 (centres undefined),3,87*,x,1,-18,-1,75*
Cn1cc(CNC(=O)C2CCCCC2)cn1,-2,43*,2,1,-18,-6,7
CCN(c1ccccc1)S(=O)(=O)c1ccc(NC(=O)c2nc(S(C)(=O)=O)ncc2Cl)cc1,-4,81*,96*,9,20,9,68*
Clc1ccc(-c2nc3c4ccccc4ccn3c2Cc2ccccc2)cc1,1,44*,x,11,x,x,10
Cc1cccc(CS(=O)(=O)c2ncc(Cl)c(C(=O)NCc3ccccc3)n2)c1,-2,57*,48,30,16,-3,64*
Cc1ccc(NC(=O)COC(=O)C2CCN(c3ccc(C(F)(F)F)cn3)CC2)cc1,-1,-1,10,6,4,-4,x
Clc1nc(-c2ccccn2)nc2scc(-c3ccccc3)c12,5,51*,14,61*,16,2,25
Cc1ccc(NC(=O)C2=C(c3ccccc3)S(=O)(=O)CCS2(=O)=O)cc1,-13,48*,x,24,21,5,53*
O=C(NCCc1ccccc1)C1CCN(S(=O)(=O)N2CCCCCC2)CC1,1,5,10,3,18,-3,x
O=C(O)CC1S/C(=N/N=C/c2ccc(-c3ccc(Cl)cc3[N+](=O)[O-])o2)NC1=O (centres undefined),-1,4,3,6,-15,3,x
O=C(CCl)c1ccc2c(c1)CCN2C(=O)C1CC1,x,x,x,x,27,0,x
O=C(COc1ccc([N+](=O)[O-])cc1)NNC(=O)Nc1cccc(F)c1,0,-1,6,2,8,-1,x
CN(CC(=O)Nc1cc(S(=O)(=O)N2CCCC2)ccc1Cl)Cc1cccs1,1,29*,32,9,-5,-5,52*
CCCCNC(=O)C1(C)CCN1C(=O)c1cc(-c2ccccc2)cs1 (centres undefined),1,6,x,7,x,x,x
COc1ccccc1-n1c(C)c(C(=O)O)c2cc(OC)c3ccccc3c21,0,-8,-6,-1,-9,-2,x
O=C(CNc1cccc2ccccc12)N/N=C/c1ccc[nH]1,-1,-16,-1,7,-10,-1,x
O=C(Nc1nccs1)c1sc2cc(Cl)ccc2c1Cl,0,67*,73*,16,31,-6,76*
Cc1cccc(S(=O)(=O)NC(=O)C2(C)CCN2C(=O)Cc2ccc(C(C)(C)C)cc2)c1 (centres undefined),0,2,x,-3,x,x,x
COc1ccc(C(=O)c2[nH]c(N)c(C(=O)NCCc3c[nH]c4ccccc34)c2-c2ccc(C(F)(F)F)cc2)cc1,x,12,x,2,x,x,x
S=C1NCCc2ccccc2C1c1ccccc1 (centres undefined),1,12,31,-1,19,-5,x
Cc1nnc(Sc2cc(NCCCO)c([N+](=O)[O-])c3nonc23)s1,2,67*,92*,-8,x,x,100*
Cc1nn(C)c(C(=O)NC(=S)Nc2ccccc2O)c1Cl,1,44*,50*,1,28,-13,32
CC(Oc1cccc(Cl)c1)C(=O)Nc1nc(-c2ccccn2)cs1 (centres undefined),0,70*,87*,-1,30,-11,78*
Cc1ccc(-c2nc3ccc(C)cn3c2Cc2cccc(Cl)c2)cc1,x,31,x,35,x,x,x
O=C(Nc1ccc2c(c1)OCCO2)N1CCN(c2ccc(F)cc2)CC1,0,4,0,13,12,-4,x
CC(C)(C)c1ccc(OCC(=O)Nc2ccncc2)cc1,0,41*,-3,-1,-2,-2,16
Nc1nc(COc2ccc(F)cc2Cl)nc(N2CCCCC2)n1,3,-2,-2,7,-8,-2,x
